CCR6 antagonist: antagonists of human CCR6 receptor; P51684; 340,000 compounds, 0.49% hits; inhibition, % at 20 µM; CHO-K1 CCR6 PathHunter beta-arrestin, luminescence, CCL20-stimulated;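 active means compounds whose inhibition of the agonist-driven luminescence signal at 20 µM reaches about 50%, limit read from the data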;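 further: cells stimulated with CCL20 at 14 nM final; plate controls were DMSO with CCL20 for no effect and DMSO without agonist for full effect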
APJ ag: APJ receptor agonism | P35414 | CHO-K1 APJ PathHunter beta-arrestin, luminescence; 0% DMSO wells, 100% apelin | activation, % at 20 µM | 330,000 compounds, 0.11% hits | AID 2520;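 active means activation more than six SD over the plate average, tested at 20 µM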;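 further: 0% = DMSO alone and 100% = apelin-13 at 10 nM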
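Assay system: engineered CHO-K1 APJ arrestin reporter cells; Amount: 1000 CHO-K1 reporter cells seeded per well; Dosing: one dose, 20 µM compound, 1% DMSO; Times: compound stimulation 90 min at 25 °C, detection 60 min; Measured by: luminescent beta-gal fragment complementation, chemiluminescent substrate; Read-out: APJ–arrestin association signal; Controls: DMSO vs Apelin-13 10 nM.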
B2AR ag: human beta-2 adrenergic receptor agonism by FAP | Am2.2-beta2AR cells, FAP receptor internalization, flow cytometry | response, % (concentration not given with the values) | 340,000 compounds, 0.43% hits | AID 504454;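 active means response above a set limit, near 3 SD of response in nonfluorescent compounds, cut at about 42% in these data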
CXCR6 inh: blocks human CXCR6 beta-arrestin recruitment; AID 602244; 360,000 compounds, 0.36% hits; O00574; inhibition, % at 20 µM; CHO-K1 PathHunter CXCR6 beta-arrestin, luminescence; in the data active means inhibition above about 34%, passing the limit was not always enough;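 further: antagonist mode with CXCL16 agonist at 10 nM final; 0% = 10 nM CXCL16 with DMSO and 100% = unstimulated wells without agonist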
APJ antagonist: blocks the human apelin receptor APJ. CHO-K1 APJ beta-arrestin complementation, luminescence. P35414. AID 2521. 330,000 compounds, 0.32% hits. inhibition, % at 20 µM;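 active means inhibition above about 40% at 20 µM, limit read from the data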;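 further: cells challenged with 10 nM apelin-13 agonist together with compound; plate controls were apelin-13 plus DMSO wells for no effect and DMSO wells lacking apelin-13 for full effect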
EBI2 antag: blocks human EBI2 receptor beta-arrestin signaling; P32249; EBI2 beta-arrestin recruitment, luminescence, 7a,25-OHC stimulated; inhibition, % at 5 µM; 360,000 compounds, 0.81% hits; in the data active means inhibition above about 38%;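 further: enzyme fragment complementation signal reports receptor beta-arrestin coupling in cells; 0% = agonist plus DMSO wells and 100% = wells without agonist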
Target sequence (P32249 whole entry, looked up, the tested form may be a part): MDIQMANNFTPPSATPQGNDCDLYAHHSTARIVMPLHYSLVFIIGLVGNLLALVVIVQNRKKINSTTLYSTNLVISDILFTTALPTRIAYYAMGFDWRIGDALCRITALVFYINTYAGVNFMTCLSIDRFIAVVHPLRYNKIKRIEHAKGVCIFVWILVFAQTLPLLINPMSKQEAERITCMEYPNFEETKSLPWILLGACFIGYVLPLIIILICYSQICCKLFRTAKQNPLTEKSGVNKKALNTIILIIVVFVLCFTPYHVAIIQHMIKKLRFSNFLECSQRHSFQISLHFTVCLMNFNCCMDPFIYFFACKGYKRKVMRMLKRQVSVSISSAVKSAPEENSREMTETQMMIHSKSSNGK
EBI2 conf: EBI2 (human) antagonism, single concentration confirmation. 2,400 compounds, 29% hits. EBI2 beta-arrestin luminescence, 7a,25-OHC antagonism. inhibition, % at 5 µM. shares compounds with EBI2 antag;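 active means inhibition of at least 50%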
EBI2 agonist: counter-screen for EBI2 antagonists: EBI2 agonist activity. 2,400 tested, under 10 active. shares compounds with EBI2 antag. activation, % at 5 µM. EBI2-expressing cells, agonist mode, luminescence, 60 min; 0% vehicle, 100% 7α,25-dihydroxycholesterol control. AID 652000;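 active means activation of at least 50%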
bGal counter: counter-screen for EBI2 antagonists: E. coli beta-galactosidase inhibition; shares compounds with EBI2 antag; purified beta-galactosidase, luminescent Galacton Star, 15 min; inhibition, % at 5 µM; 2,400 compounds, 1% hits; AID 652176;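 active means replicate-average signal at least 3 plate SD below neutral wells, shown as high inhibition, flagging enzyme-inhibiting false positives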;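 further: 0% = DMSO wells with enzyme and 100% = wells lacking enzyme; higher means stronger loss of beta-gal luminescence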
* = called active by the depositor; · = not tested or not shown. Only some compounds are listed: those with a hit (about 1.8% of all), similar ones and a draw of the others.

SMILES	CCR6 antagonist	APJ ag	B2AR ag	CXCR6 inh	APJ antagonist	EBI2 antag	EBI2 conf	EBI2 agonist	bGal counter
O=C(/C=C/c1ccccc1)N1CCN(C(=O)c2ccco2)CC1	4.9	-0.7	-11.1	0.9	-11.2	63.4*	48.5	0.7	9.5
O=C(c1cc2ccccc2o1)N1CCN(S(=O)(=O)c2c(F)cccc2F)CC1	10.8	-3.2	2.7	2.0	3.7	63.3*	42.5	-0.1	4.6
O=C(/C=C/c1ccccc1)N1CCCN(C(=O)/C=C/c2ccccc2)CC1	-2.2	-4.2	-4.4	-8.1	6.3	79.4*	52.9*	-1.0	-12.9
OC[C@@H]1CN(Cc2ccc(-c3ccccc3)cc2)C[C@H](n2cnc3c(NCc4ccc(F)cc4)ncnc32)O1	·	·	·	-10.1	·	-1.5	·	·	·
CCC(=O)c1cn(CC(=O)Nc2ccc(F)cc2)c2ccccc12	·	·	·	-5.8	·	-1.4	·	·	·
CCc1nc2ccc(C(=O)NCCOc3ccc(OC)cc3)cn2c1N(CC)Cc1cccc(Br)c1	·	·	·	17.0	·	74.3*	47.8	-0.4	4.6
O=C(NCCN1CCC(n2c(=O)[nH]c3ccccc32)CC1)c1ccccc1C(F)(F)F	·	·	·	4.3	·	-7.7	·	·	·
Cc1cccc(OCC(=O)N/N=C/c2cn[nH]c2-c2ccc(Cl)c(Cl)c2)c1	-6.3	9.0	-4.0	-15.4	-9.6	38.9*	1.3	-0.3	-10.9
CC1CN(C(=O)c2cc3cc(Cl)ccc3[nH]2)CC(C)O1 (configuration not stated)	3.7	-2.9	1.5	-17.6	-5.2	11.3	·	·	·
CCOC(=O)[C@]12CCCC=C1N(Cc1cccc3ccccc13)C(=O)[C@H](CC(=O)N1CCCC1)C2	·	·	·	-0.6	·	7.4	·	·	·
CCc1nc2ccc(C(=O)N(C)CCCN(C)C)cn2c1N(C)Cc1cc2ccccc2s1	·	·	·	5.7	·	-2.9	·	·	·
C(=C\c1ccccc1)/CN1CCN(C(CCc2ccccc2)c2nnnn2C2CCCC2)CC1 (configuration not stated)	·	·	·	9.6	·	51.4*	31.2	3.8	11.8
O=C(NC(c1ccc(-c2ccccc2)cc1)c1cnccn1)C1CCN(CCCOc2ccccc2)CC1 (configuration not stated)	·	·	·	0.0	·	3.8	·	·	·
O=C(Nc1cc(C(F)(F)F)cc(C(F)(F)F)c1)O[C@@H]1c2ccccc2[C@@H]2Cc3csc[n+]3[C@H]12	·	·	·	-3.9	·	27.0	·	·	·
C[C@@H]1CN([C@@H](C)CO)C(=O)CCCn2nncc2CO[C@@H]1CN(C)S(=O)(=O)c1cccc(F)c1	·	·	·	4.1	·	64.5*	31.8	-0.7	-14.0
COc1cccc2cc(C(=O)N3CCN(c4ncccn4)CC3)c(=O)oc12	-16.7	3.8	10.9	2.0	-12.2	0.0	·	·	·
CSc1nc2sc(-c3ccccc3)cc2c(=O)n1N	0.2	-5.8	-0.5	3.3	-13.0	-3.9	·	·	·
CC1(C(=O)Nc2ccc3[nH]ncc3c2)CCN1C(=O)C/C=C/c1ccccc1 (configuration not stated)	·	·	·	-0.6	·	20.6	·	·	·
Cc1ccc(NC(=O)CCC(=O)c2ccccc2)cc1	11.8	·	-1.8	-19.3	·	6.3	·	·	·
O=C(NCc1ccc(F)cc1)c1cc(C2CCCCN2S(=O)(=O)c2ccccc2)on1 (configuration not stated)	·	·	·	0.8	·	4.5	·	·	·
C=CCN1CCN(C(=O)c2ccc(-c3ccccc3)cc2)CC1	5.4	-1.5	-2.6	-5.4	-10.6	77.0*	44.7	-0.2	2.8
CCOC(=O)c1ccc(NCCOC)c([N+](=O)[O-])c1	7.8	-5.4	-3.1	1.2	-7.8	7.9	·	·	·
COc1ccc(OCc2nc3c4c(ncn3n2)-c2ccccc2CC42CCCC2)cc1	17.7	-1.9	-5.1	-2.1	-21.3	55.4*	18.6	2.6	5.7
